Source: ChEMBL document CHEMBL3098054, “The synthesis of novel taxoids for oral administration” (Bioorg Med Chem, 2014)

What was measured:
[1] = (§1) Apparent permeability from basolateral to apical side in human Caco2 cells at 10 uM after 90 mins by LC-MS/MS analysis; format: ADME, cell-based, Caco-2; conditions: Caco-2
MCF7 [2] = assay: Cytotoxicity against human MCF7 cells after 72 hrs by MTT assay; format: functional, cell-based; conditions: MCF7, 72 h
Summary of the method: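 MCF-7 cells exposed to compound for 72 h and read by MTT. At least six replicate wells per assay, run on three separate occasions. IC₅₀ given as mean with standard deviation.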

MCF7 [3] = assay: Cytotoxicity against human MCF7 cells at 1 uM after 72 hrs by MTT assay; format: functional; conditions: MCF7, 72 h, read-out: GI
Summary of the method: (§2)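 Cells plated at 2000–5000/well, attached overnight at 37 °C. DMSO stocks (100 mM) serially diluted in medium to a final 1 µM, tested in duplicate wells. Exposure 72 h at 37 °C, 5% CO₂. MTT (5 mg/mL, 10 µL) added for 4 h. Lysis in 10% SDS / 5% isopropanol / 0.012 N HCl, then OD read at 580–680 nm.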

[4] = (§3) Apparent permeability from apical to basolateral side in human Caco2 cells at 10 uM after 90 mins by LC-MS/MS analysis; format: ADME, cell-based, Caco-2; conditions: Caco-2
NCI-H460 = assay: Cytotoxicity against human NCI-H460 cells at 1 uM after 72 hrs by MTT assay; format: functional; conditions: NCI-H460, 72 h, read-out: GI; summary of the method: as §2
HL-60 = assay: Cytotoxicity against human HL60 cells at 1 uM after 72 hrs by MTT assay; format: functional; conditions: HL-60, 72 h, read-out: GI; summary of the method: as §2
[5] = (§4) Efflux ratio of apparent permeability from basolateral to apical side over apical to basolateral side in human Caco2 cells at 10 uM after 90 mins by LC-MS/MS analysis; format: ADME, cell-based, Caco-2; conditions: Caco-2
Summary of the method: (§5)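 Caco-2 cells cultured 21 days on 24-well inserts, TEER >250 Ω·cm². Monolayers pre-incubated in HBSS pH 7.4 at 37 °C. Compound added to the donor side at 10 µM, 37 °C, 5% CO₂, 90 min, in the A-to-B and B-to-A directions. Donor and receiver levels measured by LC-MS/MS. Papp calculated from receiver amount, membrane area 0.7 cm², time and initial donor concentration. Efflux ratio = B–A/A–B.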

A2780 = assay: Cytotoxicity against human A2780 cells at 1 uM after 72 hrs by MTT assay; format: functional; conditions: A2780, 72 h, read-out: GI; summary of the method: as §2
DU-145 = assay: Cytotoxicity against human DU145 cells at 1 uM after 72 hrs by MTT assay; format: functional; conditions: DU-145, 72 h, read-out: GI; summary of the method: as §2
A-375 = assay: Cytotoxicity against human A375 cells at 1 uM after 72 hrs by MTT assay; format: functional; conditions: A-375, 72 h, read-out: GI
Summary of the method: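 Cells plated at 2000–5000/well, attached overnight at 37 °C. DMSO stocks (100 mM) serially diluted in medium to a final 1 µM, tested in duplicate wells. MTT (5 mg/mL, 10 µL) added for 4 h. Lysis in 10% SDS / 5% isopropanol / 0.012 N HCl, then OD read at 580–680 nm.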

HeLa = assay: Cytotoxicity against human HeLa cells at 1 uM after 72 hrs by MTT assay; format: functional; conditions: read-out: GI; summary of the method: as §2
HT-29 = assay: Cytotoxicity against human HT-29 cells at 1 uM after 72 hrs by MTT assay; format: functional; conditions: HT-29, 72 h, read-out: GI; summary of the method: as §2
Caco-2 [6] = assay: as §1; format: ADME, cell-based; conditions: caco-2, 1.5 h, 10 µM
[7] = Apparent permeability from basolateral to apical side in wild-type MDCK cells at 5 uM after 90 mins; format: ADME, cell-based, Canis lupus familiaris; conditions: dog
Summary of the method: (§6)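 MDCK-MDR1 monolayers grown on polycarbonate filter Transwells, confluent 5 days after seeding, TEER >1000 Ω·cm² before use. MDCK-WT cells plated at 5.0 × 10⁴ cells/well and used after 6 days at TEER >200 Ω·cm². Transport run at 37 °C in HBSS pH 7.4 for 90 min, in both directions. Lucifer yellow permeability and TEER change served as monolayer integrity checks. Efflux ratio = Papp(B–A)/Papp(A–B).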

Caco-2 [8] = assay: as §3; format: ADME, cell-based; conditions: caco-2, 1.5 h, 10 µM
[9] = molecular target: ATP-dependent translocase ABCB1 (Homo sapiens, UniProt P08183); assay: Inhibition of MDR1 (unknown origin) expressed in MDCK cells at 10 uM after 90 mins; format: ADME, cell-based; conditions: 1.5 h
Chain of ATP-dependent translocase ABCB1 (P08183 whole entry): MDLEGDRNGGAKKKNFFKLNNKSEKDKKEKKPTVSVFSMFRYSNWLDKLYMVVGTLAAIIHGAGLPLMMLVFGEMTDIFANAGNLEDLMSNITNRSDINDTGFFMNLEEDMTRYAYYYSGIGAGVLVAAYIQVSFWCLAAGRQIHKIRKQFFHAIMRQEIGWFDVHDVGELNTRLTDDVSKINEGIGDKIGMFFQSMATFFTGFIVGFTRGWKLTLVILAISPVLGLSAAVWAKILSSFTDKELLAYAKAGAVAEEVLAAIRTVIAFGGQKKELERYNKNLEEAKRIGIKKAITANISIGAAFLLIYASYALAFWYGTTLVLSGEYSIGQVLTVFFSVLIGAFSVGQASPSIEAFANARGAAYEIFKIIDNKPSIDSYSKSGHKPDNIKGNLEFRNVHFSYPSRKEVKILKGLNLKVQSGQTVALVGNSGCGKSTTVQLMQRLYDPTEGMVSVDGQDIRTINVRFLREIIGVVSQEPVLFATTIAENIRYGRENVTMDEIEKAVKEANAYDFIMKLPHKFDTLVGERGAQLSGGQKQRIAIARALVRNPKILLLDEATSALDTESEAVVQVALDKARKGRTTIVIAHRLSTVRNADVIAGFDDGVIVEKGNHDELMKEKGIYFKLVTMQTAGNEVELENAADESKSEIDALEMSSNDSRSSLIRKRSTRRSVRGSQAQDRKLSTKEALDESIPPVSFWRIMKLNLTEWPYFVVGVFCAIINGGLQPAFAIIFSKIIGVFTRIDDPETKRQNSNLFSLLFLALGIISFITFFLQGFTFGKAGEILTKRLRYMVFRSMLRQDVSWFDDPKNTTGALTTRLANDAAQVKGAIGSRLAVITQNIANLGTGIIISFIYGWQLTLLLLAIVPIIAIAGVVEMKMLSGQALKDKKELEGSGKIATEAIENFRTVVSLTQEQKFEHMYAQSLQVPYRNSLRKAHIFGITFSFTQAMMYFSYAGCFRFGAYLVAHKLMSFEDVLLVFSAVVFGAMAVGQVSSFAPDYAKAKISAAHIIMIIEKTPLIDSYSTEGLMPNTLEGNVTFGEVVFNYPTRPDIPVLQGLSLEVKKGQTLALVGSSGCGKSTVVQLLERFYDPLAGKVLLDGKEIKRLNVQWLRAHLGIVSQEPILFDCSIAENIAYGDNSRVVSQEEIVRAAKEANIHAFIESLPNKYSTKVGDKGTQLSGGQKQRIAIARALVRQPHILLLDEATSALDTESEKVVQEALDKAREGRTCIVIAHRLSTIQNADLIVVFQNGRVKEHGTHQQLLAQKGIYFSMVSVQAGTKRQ
Summary of the method: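 P-gp inhibition measured as digoxin bidirectional transport across MDCK-MDR1 monolayers at 37 °C in HBSS pH 7.4, with test compound present at 10 µM. Read-out is the change in digoxin efflux ratio, Papp(B–A)/Papp(A–B).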

MDR1 [10] = assay: Apparent permeability from apical to basolateral side in MDCK cells expressing MDR1 at 5 uM after 90 mins; format: ADME, cell-based, Canis lupus familiaris; conditions: dog; summary of the method: as §6
MDR1 [11] = assay: Efflux ratio of apparent permeability from basolateral to apical side over apical to basolateral side in MDCK cells expressing MDR1 at 5 uM after 90 mins; format: ADME, cell-based, Canis lupus familiaris; conditions: dog; summary of the method: as §6
Caco-2 [12] = assay: as §4; format: ADME, cell-based; conditions: caco-2, 1.5 h, 10 µM; summary of the method: as §5
[13] = Apparent permeability from apical to basolateral side in wild-type MDCK cells at 5 uM after 90 mins; format: ADME, cell-based, Canis lupus familiaris; conditions: dog; summary of the method: as §6
[14] = Efflux ratio of apparent permeability from basolateral to apical side over apical to basolateral side in wild-type MDCK cells at 5 uM after 90 mins; format: ADME, cell-based, Canis lupus familiaris; conditions: dog; summary of the method: as §6
MDR1 [15] = assay: Apparent permeability from basolateral to apical side in MDCK cells expressing MDR1 at 5 uM after 90 mins; format: ADME, cell-based, Canis lupus familiaris; conditions: dog; summary of the method: as §6

| SMILES | Papp B→A at 1.5 h, 10 µM [1] [×10⁻⁶ cm/s] | IC50 (MCF7 [2]) [nM] | inhibition of growth at 1 µM (MCF7 [3]) [%] | Papp A→B at 1.5 h, 10 µM [4] [×10⁻⁶ cm/s] | inhibition of growth at 1 µM (NCI-H460) [%] | inhibition of growth at 1 µM (HL-60) [%] | efflux ratio at 1.5 h, 10 µM [5] | inhibition of growth at 1 µM (A2780) [%] | inhibition of growth at 1 µM (DU-145) [%] | inhibition of growth at 1 µM (A-375) [%] | inhibition of growth at 1 µM (HeLa) [%] | inhibition of growth at 1 µM (HT-29) [%] | Papp (Caco-2 [6]) [×10⁻⁶ cm/s] | Papp B→A at 1.5 h, 5 µM [7] [×10⁻⁶ cm/s] | inhibition (INH) [9] | Papp A→B at 1.5 h, 5 µM (MDR1 [10]) [×10⁻⁶ cm/s] | efflux ratio at 1.5 h, 5 µM (MDR1 [11]) | Papp A→B at 1.5 h, 5 µM [13] [×10⁻⁶ cm/s] | efflux ratio at 1.5 h, 5 µM [14] | Papp B→A at 1.5 h, 5 µM (MDR1 [15]) [×10⁻⁶ cm/s] | other results |
| --- | --- | --- | --- | --- | --- | --- | --- | --- | --- | --- | --- | --- | --- | --- | --- | --- | --- | --- | --- | --- | --- |
| CO[C@H]1C[C@H]2OC[C@@]2(OC(C)=O)[C@H]2[C@H](OC(=O)c3ccccc3)[C@]3(O)C[C@H](OC(=O)[C@H](O)[C@@H](NC(=O)OC(C)(C)C)c4ccccc4)C(C)=C([C@@H](OC(=O)N(C)C)C(=O)[C@]12C)C3(C)C | 33.1 | 1.58 | 93.5 | 8.11 | 83.3 | 97.2 | 4.08 | 94.8 | 84.8 | 87.7 | 99.8 | 87.9 | – | – | – | – | – | – | – | – | – |
| CO[C@H]1C(=O)[C@]2(C)[C@@H](OC(=O)N(C)C)C[C@H]3OC[C@@]3(OC(C)=O)[C@H]2[C@H](OC(=O)c2ccccc2)[C@]2(O)C[C@H](OC(=O)[C@H](O)[C@@H](NC(=O)OC(C)(C)C)c3ccccc3)C(C)=C1C2(C)C | – | 9.63 | 102 | – | 86.6 | 97.8 | – | 95.8 | 87.5 | 90.4 | 103 | 89.8 | 26 | 3.17 | Active | 0.52 | 10.1 | 1.39 | 2.28 | 5.26 | Papp (Caco-2 [8]): 10.6 ×10⁻⁶ cm/s; Ratio (Caco-2 [12]): 1.73 |
| CO[C@H]1C(=O)[C@]2(C)[C@@H](OC(=O)N(C)C)C[C@H]3OC[C@@]3(OC(C)=O)[C@H]2[C@H](OC(=O)c2ccccc2)[C@]2(O)C[C@H](OC(=O)[C@H](O)[C@H](CC(C)C)NC(=O)OC(C)(C)C)C(C)=C1C2(C)C | – | 13.3 | – | – | – | – | – | – | – | – | 102 | – | 30.9 | – | – | – | – | – | – | – | Papp (Caco-2 [8]): 10.7 ×10⁻⁶ cm/s; Ratio (Caco-2 [12]): 1.59 |
| CO[C@H]1C[C@H]2OC[C@@]2(OC(C)=O)[C@H]2[C@H](OC(=O)c3ccccc3)[C@]34OC(=O)O[C@H]3[C@H](OC(=O)[C@H](O)[C@@H](NC(=O)OC(C)(C)C)c3ccccc3)C(C)=C([C@@H](OC(=O)N(C)C)C(=O)[C@]12C)C4(C)C | 33.5 | 7.93 | – | 16.4 | – | – | 2.04 | – | – | – | – | – | – | 2.99 | Active | 0.63 | 10.1 | 1.4 | 2.13 | 6.38 | – |
| C[C@H]1O[C@@H](O[C@H]2[C@@H](O)C[C@H](O[C@H]3[C@@H](O)C[C@H](O[C@H]4CC[C@@]5(C)[C@H](CC[C@@H]6[C@@H]5C[C@@H](O)[C@]5(C)[C@@H](C7=CC(=O)OC7)CC[C@]65O)C4)O[C@@H]3C)O[C@@H]2C)C[C@H](O)[C@@H]1O [DIGOXIN] | – | – | – | – | – | – | – | – | – | – | – | – | – | 8.06 | – | 0.19 | 65.5 | 0.35 | 22.7 | 12.4 | – |
| CC(=O)O[C@H]1C(=O)[C@@]2(C)[C@H]([C@H](OC(=O)c3ccccc3)[C@]3(O)C[C@H](OC(=O)[C@H](O)[C@@H](NC(=O)c4ccccc4)c4ccccc4)C(C)=C1C3(C)C)[C@]1(OC(C)=O)CO[C@@H]1C[C@@H]2O [PACLITAXEL] | 33.4 | 7.05 | – | 0.97 | – | – | 34.4 | – | – | – | – | – | – | 29.8 | Not Active | 0.13 | 334 | 0.09 | 344 | 44.1 | – |
